Bioassay records: PubChem, several laboratories
PREPL inh: inhibitors of human prolyl oligopeptidase-like enzyme PREPL; recombinant PREPL, fluorescence polarization activity-based probe; inhibition, % at 5.96 µM; 320,000 tested, 0.68% active; AID 2751; in the data active = inhibition above about 43%
Apaf1 inhib: human Apaf-1 inhibition | reconstituted apoptosome caspase-3 activity, DEVD-Rh110 fluorescence | inhibition, % at 20 µM | 330,000 tested, 0.71% active | AID 489030; active = inhibition of at least 40% at 20 µM
Target sequence (O14727 whole entry, looked up): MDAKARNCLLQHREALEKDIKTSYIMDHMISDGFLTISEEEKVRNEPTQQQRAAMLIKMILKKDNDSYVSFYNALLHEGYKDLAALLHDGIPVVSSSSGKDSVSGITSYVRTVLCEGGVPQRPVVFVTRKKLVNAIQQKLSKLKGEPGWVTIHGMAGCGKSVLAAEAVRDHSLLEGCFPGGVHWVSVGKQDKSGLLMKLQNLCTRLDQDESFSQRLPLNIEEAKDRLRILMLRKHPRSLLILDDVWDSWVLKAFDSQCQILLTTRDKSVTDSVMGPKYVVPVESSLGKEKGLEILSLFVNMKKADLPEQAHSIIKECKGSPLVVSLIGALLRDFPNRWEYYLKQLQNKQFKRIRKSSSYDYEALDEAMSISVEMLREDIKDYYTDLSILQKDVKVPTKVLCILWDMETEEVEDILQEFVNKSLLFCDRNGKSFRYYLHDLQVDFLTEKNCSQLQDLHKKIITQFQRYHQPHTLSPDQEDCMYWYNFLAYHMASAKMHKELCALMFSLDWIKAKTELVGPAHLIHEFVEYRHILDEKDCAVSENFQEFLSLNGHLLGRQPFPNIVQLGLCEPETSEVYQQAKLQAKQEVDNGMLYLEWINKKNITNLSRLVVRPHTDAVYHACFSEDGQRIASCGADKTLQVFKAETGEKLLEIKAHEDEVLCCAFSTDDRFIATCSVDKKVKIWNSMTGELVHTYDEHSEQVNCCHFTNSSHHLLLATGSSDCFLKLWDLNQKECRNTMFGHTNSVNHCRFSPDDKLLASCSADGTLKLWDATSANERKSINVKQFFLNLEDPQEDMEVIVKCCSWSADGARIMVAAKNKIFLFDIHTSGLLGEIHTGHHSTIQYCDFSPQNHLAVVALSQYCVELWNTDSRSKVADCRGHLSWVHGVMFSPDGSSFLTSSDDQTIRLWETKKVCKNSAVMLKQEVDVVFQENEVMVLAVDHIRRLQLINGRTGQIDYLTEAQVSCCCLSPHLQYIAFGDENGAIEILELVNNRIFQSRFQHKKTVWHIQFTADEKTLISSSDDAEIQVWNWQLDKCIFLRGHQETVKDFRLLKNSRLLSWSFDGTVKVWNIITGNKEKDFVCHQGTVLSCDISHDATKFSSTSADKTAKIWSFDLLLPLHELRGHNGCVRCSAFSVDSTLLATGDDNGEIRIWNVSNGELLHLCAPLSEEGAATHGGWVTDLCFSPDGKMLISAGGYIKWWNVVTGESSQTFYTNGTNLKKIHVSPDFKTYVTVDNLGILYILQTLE
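Material: reconstituted apoptosome with Apaf-1, cytochrome c, caspase-9, procaspase-3, dATP. Technique: Rh110 fluorescence intensity. Buffer or medium: pH 7.5 Hepes buffer with CHAPS, BSA, DTT. Times: 30 min plus 50 min, RT.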
MEKK3 PB1 HTS: modulators (inhibitors or enhancers) of MEK5 binding to human MEKK3 PB1 domain; Q99759; bead-based flow cytometry, Alexa488-MEK5 binding to MEKK3; actives lie on both sides; 0 = blocked by unlabeled MEK5, 100 = vehicle; binding response (% of control), % at 10 µM; 290,000 tested, 1.4% active;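 active = binding response more than 3 SD above or below the average of its plate-row segment, actives on both sides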;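 note: Alexa488 bead fluorescence after subtracting the streptavidin-only scavenger bead signal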
MEKK2 mut-MEK5: signal of MEK5 binding to mutant human MEKK2 PB1 domain; bead flow cytometry, Alexa488-MEK5 binding to MEKK2 mutant; percent response, % at 10 µM; 290,000 tested, 0.35% active; AID 1530; in the data active = percent response above about 24%, passing the limit was not always enough
MEKK2 WT-MEK5: raises or lowers MEK5 binding to wildtype human MEKK2 PB1 domain; Q9Y2U5; bead flow cytometry, Alexa488-MEK5 binding to MEKK2 WT; actives lie on both sides; binding response (% of control), % at 10 µM; 290,000 tested, 1.1% active; AID 1531; in the data active = binding response below about 67% or above about 130%
UBC13 polyUb: human UBC13 polyubiquitination inhibition | P61088 | UBC13 polyubiquitin chain formation, TR-FRET | inhibition, % at 20 µM | 330,000 tested, 0.47% active; in the data active = inhibition above about 45%, passing the limit was not always enough
Casp3 counter: inhibits human caspase-3 in UBC13 counter-screen; shares compounds with UBC13 polyUb; Recombinant caspase-3, Caspase-Glo 3/7 luminescence, 60 min; inhibition, % at 20 µM; 1,400 tested, 4% active; AID 488856;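 active = mean inhibition across replicates above about 26%, limit read from the data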
UBC13 conf: confirmation of human UBC13 polyubiquitin inhibitors; shares compounds with UBC13 polyUb; UBC13 polyubiquitination, TR-FRET, biochemical; inhibition, % at 10 µM; 1,400 tested, 68% active; in the data active = inhibition above about 45%
Apaf-1 inh conf: Apaf-1 inhibition, single-dose confirmed; reconstituted apoptosome, caspase-3 DEVD-Rh110 fluorescence; shares compounds with Apaf1 inhib; AID 504614; inhibition, % at 20 µM; 1,800 tested, 25% active;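 active = mean inhibition of at least 40% at 20 µM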
Rh110 interf inh: interferes with Rh110 fluorescence, flagging false Apaf-1 inhibitors; shares compounds with Apaf1 inhib; activation (fluorescence interference), % at 20 µM; 1,800 tested, under 10 active; Rh110 fluorescence interference, quenched caspase reaction;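 active = signal rise of 40% or more at 20 µM, treated as a fluorescence artifact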
Fluor interf inh: Apaf-1 inhibitor counter-screen fluorescence artifact; IC50, µM; fluorescence interference counterscreen, Apaf-1 assay format; AID 588538; shares compounds with Apaf1 inhib; 460 tested, under 10 active; call rule not given here
A number is an active result; 0 = inactive; - = not tested or not shown. Rows were chosen to be rich in hits. Some 3.1% of all compounds tested hit in one or more screens of this group.

SMILES	PREPL inh	Apaf1 inhib	MEKK3 PB1 HTS	MEKK2 mut-MEK5	MEKK2 WT-MEK5	UBC13 polyUb	Apaf-1 inh conf	Rh110 interf inh	others
Oc1cc(NCCN2CCOCC2)cc2cccnc12	0	92.3	-	-	-	0	79.6	0	Fluor interf inh=0
Cc1ccc2c(c1)C(CCN)C(=O)N2Cc1ccccc1 (centres undefined)	0	0	0	0	0	0	-	-
CCOc1cccc(CNc2ccc(O)cc2)c1OCc1ccccc1Cl	0	96.7	0	0	0	0	0	0
Cc1ccc(S(=O)(=O)N2CCCCC2)cc1C(=O)NCCN1CCOCC1	0	0	-	-	-	0	-	-
CCSc1ccc2c(c1)N(CCCN1CCN(C)CC1)c1ccccc1S2	0	57	-	-	-	75	0	0	Casp3 counter=0;UBC13 conf=64
Oc1c(Br)cc(Br)cc1C=Nc1cccnc1	0	79	0	0	0	0	0	0
OC(c1cc(C(F)(F)F)nc2c(C(F)(F)F)cccc12)C1CCCCN1 (centres undefined)	0	48.2	-	-	-	68.1	0	0	Casp3 counter=0;UBC13 conf=48.9
CN(C)CCCNC(=O)C[C@H]1C[C@H](C(=O)N2CCCCC2)[C@@]2(C)c3[nH]c4cc(-c5ccco5)ccc4c3CCN2C1=O	-	42	-	-	-	-	0	0
COc1ccc(Br)c(C(=O)N(C)CC(=O)Nc2ccc(N3CCOCC3)cc2)c1	0	0	-	-	-	0	-	-
O=C1C(NS(=O)(=O)c2cccs2)=C(N2CCN(Cc3ccccc3)CC2)C(=O)c2ccccc21	0	51.0	0	0	0	0	0	0
Cc1nc(NC(=O)CSc2nncs2)c(Cl)cc1Cl	0	0	0	0	0	0	-	-
CC(=O)Nc1ccc(NC(=O)CSc2ccc3nnc(-c4ccccn4)n3n2)cc1	0	0	0	0	0	0	-	-
COc1ccc(-c2cc(=O)n(CCC#N)[nH]2)cc1	0	94.3	0	0	0	0	0	0
CN(C(=O)CSc1nc2ccccc2n1C)C1CCS(=O)(=O)C1 (centres undefined)	0	0	-	-	-	0	-	-
Cc1cccc(C)c1OCc1nnc(SCC(=O)Nc2ccc(N3CCOCC3)cc2)o1	0	0	0	0	0	0	-	-
Cc1ccc(-n2c(O)c(/C=N/NC(=O)C3COc4ccccc4O3)c3ccccc3c2=O)cc1 (centres undefined)	0	0	0	0	0	0	-	-
COc1cccc(/C=C2/Sc3ccc(C(=O)NCCN4CCCCCC4)cc3NC2=O)c1	0	0	0	71	280	66	0	0	Casp3 counter=0;UBC13 conf=92
O=C(O)CC(Cc1ccc(Cl)cc1)C(=O)Nc1cc(Cl)ccc1Cl (centres undefined)	0	0	0	0	0	0	-	-
Nc1ccc2ncccc2c1	0	85.5	0	0	0	0	0	0
Nc1nc(SCCO)[nH]c(=O)c1NC(=O)c1ccco1	0	0	-	-	-	0	-	-
O=C(c1ccccc1)c1coc2c1C(=O)c1ccccc1C2=O	0	64	0	0	0	0	70	0	Fluor interf inh=0
OCCN1CCN(CC/C=C2/c3ccccc3Sc3ccc(C(F)(F)F)cc32)CC1	0	58	-	-	-	66	0	0	Casp3 counter=0;UBC13 conf=71
Cc1[nH]n(-c2ccccc2)c(=O)c1/C=N\NC(=O)C1COc2ccccc2O1 (centres undefined)	0	53.9	0	0	0	0	64.8	0	Fluor interf inh=0
c1ccc2c(-c3ccc(OCCN4CCCCC4)cc3)c(-c3ccsc3)sc2c1	0	59	-	-	-	58	0	0	Casp3 counter=0;UBC13 conf=56
C#CCOCCOCCOCCNc1nc(N2CCN(C(=O)CCCCCCCCCCNC(=O)Cn3cc(C[C@@H](C)O)nn3)CC2)nc(N2CCN(C(=O)CCCCCCCCCCNC(=O)[C@@H](CCC(=O)O)n3cc(CCCCCN)nn3)CC2)n1	0	52	-	-	-	66	0	0	Casp3 counter=0;UBC13 conf=51
SMILES	PREPL inh	Apaf1 inhib	MEKK3 PB1 HTS	MEKK2 mut-MEK5	MEKK2 WT-MEK5	UBC13 polyUb	Apaf-1 inh conf	Rh110 interf inh	others
COc1ccc(-c2noc(N3CCC(C(=O)N(C)c4ccccc4)CC3)n2)cc1	0	0	0	0	0	0	-	-
N#C/C(=C\c1ccccc1[N+](=O)[O-])c1nc(C2CC2)cs1	0	0	0	0	0	0	-	-
Cc1ccc(C)c(-n2c(SCC(=O)Nc3nonc3C)nnc2-c2ccoc2C)c1	0	0	0	0	0	0	-	-
CCOC(=O)C1CCN(C(=O)c2cccc(NS(=O)(=O)c3ccc(Br)cc3)c2)CC1	0	0	-	-	-	0	-	-
Cc1ccc(C)c(C(C)NC(=S)NCc2ccc(F)cc2)c1 (centres undefined)	0	0	0	0	0	0	-	-
COc1cc(/C=C/C(=O)NCCn2c(C)cc3ccccc32)cc(OC)c1OC	0	0	0	0	0	0	-	-
CN1/C(=C\C(=O)COC(=O)c2nccnc2N)C(C)(C)c2ccccc21	0	0	-	-	-	0	-	-
COCCN(Cc1ccco1)C(=O)Cn1ncc2c(=O)oc3ccccc3c21	0	0	0	0	0	0	-	-
CC(Sc1nnnn1-c1cccc(F)c1)C(=O)NC1CCCC1 (centres undefined)	0	0	-	-	-	0	-	-
CN(C)CCCNC(=S)NCC(c1ccc(Cl)cc1Cl)c1c[nH]c2ccccc12 (centres undefined)	0	41	0	73	223	60	0	0	Casp3 counter=0;UBC13 conf=88
S=c1[nH]c2ncccc2o1	0	0	0	0	0	0	-	-
C=CCn1c(SCC(=O)N(CC)C2CCS(=O)(=O)C2)nnc1-c1ccccc1 (centres undefined)	0	61	-	-	-	54	0	0	Casp3 counter=0;UBC13 conf=53
CCOC(=O)c1sc(NC(=O)c2ccco2)nc1-c1ccccc1	0	0	0	0	0	0	-	-
CC(C)(C)OC(=O)C[C@@H]1C/C=C\C[C@@H](CC(=O)N(CCO)Cc2ccccc2)C(=O)N[C@@H](c2ccccc2)COC1=O	0	0	-	-	-	0	-	-
C#CCOCCOCCOCCNc1nc(N2CCN(C(=O)[C@H](CCCN=C(N)N)n3cc(C(N)[C@@H](C)CC)nn3)CC2)nc(N2CCN(C(=O)[C@H](CCCCN)n3cc([C@@H](N)[C@H](C)CC)nn3)CC2)n1 (some centres undefined)	0	50	-	-	-	95	0	0	Casp3 counter=0;UBC13 conf=88
COc1ccc(N=C2C(=Nc3ccc(OC)cc3)N(c3ccc(OC)cc3)C(=S)N2C)cc1	0	0	0	0	0	0	-	-
COc1ccc(/C=C2\Sc3ccc(C(=O)N4CCN(Cc5ccccc5)CC4)cc3N(C)C2=O)cc1OC	0	0	0	0	0	0	-	-
Cc1ccc(C(=O)N/C(=C\c2ccc(-c3ccccc3[N+](=O)[O-])o2)C(=O)NCCN(C)C)cc1	0	53	0	0	0	0	0	0
